Measurements as given in ChEMBL document CHEMBL4433206, “Novel Lysine-Based Thioureas as Mechanism-Based Inhibitors of Sirtuin 2 (SIRT2) with Anticancer Activity in a Colorectal Cancer Murine Model” (J Med Chem, 2019).
The source made the active and inactive calls. The rule behind the calls is not given here.

Legend:
HCT-116 [1] = test: Inhibition of anchorage-independent cell growth in human HCT116 cells assessed as reduction in colony formation incubated for 5 days followed by compound re-addition and measured after 9 to 11 days by nitro blue tetrazolium chloride-based soft agar colony formation assay; type: functional
In short: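 HCT116 cells were mixed at 500 cells/mL into 0.3% agar growth layer over a 0.6% agar base layer (McCoy's medium, 10% calf serum). Both layers held inhibitor at 2.5–50 μM final. Wells were run in triplicate at 37 °C. Inhibitor-containing growth layer was added again at day 5. At 9–11 days, nitro blue tetrazolium was added overnight and colonies were imaged and counted.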

HCT-116 [2] = test: Antitumor activity against human HCT116 cells harboring KRAS G13D mutant xenografted in NSG mouse assessed as tumor growth inhibition by measuring reduction in tumor weight at 100 mg/kg, ip administered daily for 12 days and measured post-last dose relative to control; type: functional; settings: HCT-116, ip, 288 h, read-out: TGI
In short: (§1)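 NSG mice, female and male, about 4–8 weeks old, were implanted with 1 × 10⁶ HCT116 cells on both sides of the abdomen. Tumours grew 3–5 days until visible. Compound was given ip daily for 12 days in vehicle containing 10% DMSO and 10% Kolliphor EL (dosing solution 10 mg/mL); control mice received vehicle. Tumour volume was measured daily; tumours were excised and weighed on the last day. Unpaired two-tailed t-test.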

SW948 [3] = test: Growth inhibition of human SW948 cells after 72 hrs by CellTiter-Blue assay; type: functional; settings: SW948, 72 h
NCI-H23 = test: Growth inhibition of human NCI-H23 cells after 72 hrs by CellTiter-Blue assay; type: functional; settings: NCI-H23, 72 h
[4] = Toxicity in NSG mouse xenografted with human HCT116 cells harboring KRAS G13D mutant assessed as body weight loss at 100 mg/kg, ip administered daily for 12 days measured during compound dosing; type: organism-based; settings: in vivo, 288 h
CCD-841CoN = test: Growth inhibition of human CCD-841-CoN cells after 72 hrs by CellTiter-Blue assay; type: cell-based
In short: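 3000 cells/well seeded, 20 h at 37 °C. Inhibitor added at final 1–100 μM, then 72 h at 37 °C. Viability read by CellTiter-Blue after 4 h at 37 °C, fluorescence 560 nm excitation/590 nm emission. GI50 derived.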

HCT-116 [5] = test: Antitumor activity against human HCT116 cells harboring KRAS G13D mutant xenografted in NSG mouse assessed as tumor growth inhibition by measuring reduction in tumor volume at 100 mg/kg, ip administered daily for 12 days and measured post-last dose relative to control; type: functional; settings: HCT-116, ip, 288 h, read-out: TGI; in short: as §1
SW948 [6] = test: Potency index, ratio of TM GI50 to compound GI50 for growth inhibition of human SW948 cells; type: functional
HCT-116 [7] = test: Potency index, ratio of TM GI50 to compound GI50 for growth inhibition of human HCT116 cells; type: functional
MDA-MB-231 = test: Potency index, ratio of TM GI50 to compound GI50 for growth inhibition of human MDA-MB-231 cells; type: functional
A549 = test: Potency index, ratio of TM GI50 to compound GI50 for growth inhibition of human A549 cells; type: functional
MCF7 [8] = test: Potency index, ratio of TM GI50 to compound GI50 for growth inhibition of human MCF7 cells; type: functional
MCF7 [9] = test: Growth inhibition of human MCF7 cells after 72 hrs by CellTiter-Blue assay; type: functional; settings: MCF7, 72 h
[10] = biological target: T1, NAD-dependent protein deacetylase sirtuin-3, mitochondrial (Homo sapiens, UniProt Q9NTG7); test: Inhibition of human SIRT3 assessed as reduction in deacetylase activity using acetylated H3K9 as substrate preincubated for 15 mins followed by substrate addition and measured after 15 mins by UV-HPLC analysis
T1 sequence (Q9NTG7 whole entry): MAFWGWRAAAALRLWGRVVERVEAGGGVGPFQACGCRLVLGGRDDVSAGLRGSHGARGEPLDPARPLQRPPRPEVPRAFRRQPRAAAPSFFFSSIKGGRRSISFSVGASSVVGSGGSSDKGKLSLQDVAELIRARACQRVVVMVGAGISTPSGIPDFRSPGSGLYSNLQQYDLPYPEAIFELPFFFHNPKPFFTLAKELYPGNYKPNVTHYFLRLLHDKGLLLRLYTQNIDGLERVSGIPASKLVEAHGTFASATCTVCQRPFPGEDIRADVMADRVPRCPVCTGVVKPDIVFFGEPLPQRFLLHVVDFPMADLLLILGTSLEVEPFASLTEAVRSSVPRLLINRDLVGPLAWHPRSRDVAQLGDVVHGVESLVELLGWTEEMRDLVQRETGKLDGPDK

HCT-116 [11] = test: Antitumor activity against human HCT116 cells harboring KRAS G13D mutant xenografted in NSG mouse assessed as tumor growth inhibition by measuring reduction in tumor weight at 25 mg/kg, ip administered daily for 12 days and measured post-last dose; type: functional, organism-based; in short: as §1
HCT-116 [12] = test: Antitumor activity against human HCT116 cells harboring KRAS G13D mutant xenografted in NSG mouse assessed as tumor growth inhibition by measuring reduction in tumor volume at 25 mg/kg, ip administered daily for 12 days and measured daily during compound dosing; type: functional, organism-based; in short: as §1

GI50 (HCT-116 [1]) [µM]	GI50 (SW948 [3]) [µM]	GI50 (NCI-H23) [µM]	GI50 (MCF7 [9]) [µM]	IC50 [10] [µM]	Compound	inhibition in vivo at 100 mg/kg (HCT-116 [2]) [%]	Activity [4]	GI50 (CCD-841CoN) [µM]	inhibition in vivo at 100 mg/kg (HCT-116 [5]) [%]	RatioGI50 (SW948 [6])	RatioGI50 (HCT-116 [7])	RatioGI50 (MDA-MB-231)	RatioGI50 (A549)	RatioGI50 (MCF7 [8])	TGI (HCT-116 [11])	TGI (HCT-116 [12])
7	12.8	15.6	18.4	> 200	CCCCCCCCCCNC(=S)NCCCC[C@H](NC(=O)OCc1ccccc1)C(=O)Nc1ccccc1	49	Non-Toxic	47.4	37	2	2	2	2	2		
7.4	30	35.8	42.6		CCCCCCCCNC(=S)NCCCC[C@H](NC(=O)OCc1ccccc1)C(=O)Nc1ccccc1	78	Non-Toxic		80						inactive	inactive
